This note sets out measurements from ChEMBL document CHEMBL1122158, “Agents with potential specificity against melanotic melanoma” (1982).

A value given as a limit tells only on which side of the number the result lay.

The subject of one assay is A2 (Mus musculus). As to the kind of experiment: In vitro effective dose that causes 50% inhibition of growth of A2 cell line - amelanotic melanoma. Conditions: read-out: ED50 (the source's name).
Assay [1] has as its system B16. The assay is described as follows: In vivo antitumor activity against B-16 Melanoma after intraperitoneal tumor implantation and then intraperitoneal administration of 100 mg/kg of dose. The class given is functional, Mus musculus. In short, it runs like this: (§1)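 B-16 melanoma was implanted intraperitoneally and dosed per NCI protocols. Intraperitoneal treatment began 24 h after implant and was given once daily on days 1-9. Activity was expressed as % T/C, with T/C ≥ 125% taken as statistically significant.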

The subject of the next assay is PS. As to the kind of experiment: In vitro effective dose that causes 50% inhibition of growth of PS cell line - P388 lymphocytic leukemia. Conditions: Mus musculus, read-out: ED50 (the source's name).
The subject of the next assay is M2R. As to the kind of experiment: In vitro effective dose that causes 50% inhibition of growth of M2R cell line - amelanotic melanoma. The class given is functional. Conditions: Mus musculus, in the assay text read “melanotic melanoma” for “amelanotic melanoma”, read-out: ED50 (the source's name). In short, it runs like this:
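1 × 10^4 cells seeded in a 1:1 DMEM/Ham's F-12 medium with 1.2 g/L NaHCO3, 15 mM HEPES and 10% fetal bovine serum, at 37 °C in 5% CO2. After 24 h, the medium was replaced with fresh medium holding the test agent at various concentrations. Growth was followed for at least 3 more days by trypsinizing and Coulter counting. Net cell increase was expressed as % of control when controls had grown 8-fold.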

Assay [2] concerns B16. The assay is described as follows: In vivo antitumor activity against B-16 Melanoma after intraperitoneal tumor implantation and then intraperitoneal administration of 150 mg/kg of dose. The class given is functional, Mus musculus. In short, it runs like this:
as §1

For the next assay, the system named is KB. As to the kind of experiment: In vitro effective dose that causes 50% inhibition of growth of KB cell line - human epidermoid carcinoma of the nasopharynx. The class given is functional. Conditions: read-out: ED50 (the source's name).
Assay [3] relates to B16. As to the kind of experiment: In vivo antitumor activity against B-16 Melanoma after intraperitoneal tumor implantation and then intraperitoneal administration of 75 mg/kg of dose. The class given is functional, Mus musculus. The procedure, abridged: as §1

In general, T/C refers to the result in the treated group divided by that in the control group, in per cent. Regarding `NC(CCCNc1ccc(O)cc1)C(=O)O` (stereo unspecified), the EC50 turned out to be 22 µM in the assay with A2 (Mus musculus), 9.5 µM with PS, 13 µM in the assay on M2R and 120 µM with KB. Further, the T/C was found to be 98% in the assay on B16 [1], 106% with B16 [2] and 122% in the assay with B16 [3].

In the case of `NC(CCCNc1cccc(O)c1)C(=O)O` (stereo unspecified), the EC50 in the assay with A2 (Mus musculus) was > 100 µM; in the assay with PS, 300 µM; in the assay with M2R it was > 100 µM; in the assay with KB, 300 µM. The T/C is given as 87% with B16 [1], 82% in the assay with B16 [2] and 104% in the assay on B16 [3].

For `NC(CNc1ccc(O)cc1)C(=O)O` (stereo unspecified), the EC50 worked out at 54 µM in the assay on A2 (Mus musculus), 32 µM in the assay on PS, 24 µM in the assay with M2R and 140 µM with KB. For the same compound, the T/C with B16 [1] was 103%; in the assay with B16 [2], 101%; in the assay on B16 [3], 111%.
